Screening data deposited in PubChem BioAssay by several laboratories.
GRK2 aptamer HTS: blocks RNA aptamer binding to human GRK2; P25098; bead flow cytometry, FAM-aptamer displacement from GRK2; inhibition of aptamer binding, % at 10 µM; 0.59% of 330,000 active; AID 488847;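 active means inhibition of aptamer binding above 40%, roughly 3 SD of noise, on plates passing a quality check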;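 further: median bead fluorescence of bound FAM aptamer so fluorescent compounds give negative values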
Target sequence (P25098 whole entry, looked up): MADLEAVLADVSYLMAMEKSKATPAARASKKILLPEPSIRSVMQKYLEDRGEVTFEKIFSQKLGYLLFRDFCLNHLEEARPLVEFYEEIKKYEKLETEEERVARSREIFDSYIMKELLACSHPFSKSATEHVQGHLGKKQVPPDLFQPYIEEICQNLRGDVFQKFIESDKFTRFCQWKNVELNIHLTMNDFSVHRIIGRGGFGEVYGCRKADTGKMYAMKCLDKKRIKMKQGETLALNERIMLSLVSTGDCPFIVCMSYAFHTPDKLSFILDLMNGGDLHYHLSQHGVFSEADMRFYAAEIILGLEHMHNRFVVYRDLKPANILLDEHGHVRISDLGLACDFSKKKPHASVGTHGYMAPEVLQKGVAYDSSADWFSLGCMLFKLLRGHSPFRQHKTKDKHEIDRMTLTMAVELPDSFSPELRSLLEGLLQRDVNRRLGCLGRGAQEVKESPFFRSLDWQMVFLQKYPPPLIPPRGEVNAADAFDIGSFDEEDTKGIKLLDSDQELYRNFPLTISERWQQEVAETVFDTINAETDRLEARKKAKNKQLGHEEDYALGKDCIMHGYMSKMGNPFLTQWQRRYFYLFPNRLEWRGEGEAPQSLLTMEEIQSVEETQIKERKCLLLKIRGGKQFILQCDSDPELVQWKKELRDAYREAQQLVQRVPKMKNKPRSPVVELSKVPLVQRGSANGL
SR-BI DiI-HDL act: activators of SR-BI mediated HDL lipid uptake | CHO ldlA[mSR-BI] cells, DiI-HDL uptake fluorescence, 3 h; 100 = double the neutral-control signal | activation, % at 12.5 µM | 0.096% of 320,000 active | AID 504775;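 active means mean replicate activation of at least 60% and every replicate at or above 60%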;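 further: 0% = median plate neutral-control signal and 100% = twice that signal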
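system = CHO ldlA[mSR-BI] cells, LDL receptor-null, SR-BI overexpressing | medium = Ham's F12 with 0.5% BSA, HEPES 25 mM, pH 7.4 | probe or stimulus = DiI-HDL 10 µg/mL | compound dosing = single-point compound dose | incubation = compound exposure 3 h, 37 °C | technique = DiI fluorescence, bottom read | read-out = cell-associated DiI fluorescence as measure of HDL uptake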
SR-BI DiI inh: inhibitors of mouse SR-BI mediated HDL lipid uptake | Q61009 | ldlA[mSR-BI] CHO cells, DiI-HDL uptake fluorescence, 3 h | inhibition, % at 12.5 µM | 0.96% of 320,000 active | AID 488896;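 active means mean replicate inhibition of at least 70% and a set share of replicates each scoring 70 or more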;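 further: 0% = median of neutral control wells and 100% = median of positive control wells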
Rin1-Abl PPI inh: inhibitors of human Rin1-Abl protein interaction | P00519+Q13671 | inhibition, % at 7.35 µM | TR-FRET Rin1/Abl binding, biochemical | 0.4% of 360,000 active | AID 588664; in the data active means inhibition above about 5%, passing the limit was not always enough
* hit, by the source's call; / = no result shown. Rows were chosen to be rich in hits. Some 1.9% of all compounds tested hit in one or more screens of this group.

SMILES	GRK2 aptamer HTS	SR-BI DiI-HDL act	SR-BI DiI inh	Rin1-Abl PPI inh
COc1ccc(C(=O)Nc2oc(-c3ccccc3)c(-c3ccccc3)c2C#N)cc1OC	0	-82	82*	0
N#C/C(=C/C1=C(N2CCOCC2)C(=C/c2ccccc2)/CC1)C(=O)Nc1ccccc1F	/	-75	75*	5
CCCC(=O)NC(=S)Nc1c(C)cc(Br)cc1C	0	7	-7	0
COc1ccc(N2C(=O)N3[C@@H]4c5ccccc5OC[C@@H]4[C@@H](c4ccccc4)[C@@]3(C)C2=O)cc1	1	-45	45	4
Cc1ccc(C(=O)NNC(=O)C2CCN(S(=O)(=O)c3ccc(C)cc3)CC2)cc1	0	-21	21	0
O=C(O)CC(c1ccccc1)N1C(=O)c2ccccc2C1=O (centres undefined)	1	8	-8	1
COc1cc(C)ccc1S(=O)(=O)N1CCN(C23CC4CC(CC(C4)C2)C3)CC1	0	-77	77*	-1
COc1ccccc1/C=N/NC(=O)c1c(-c2ccccc2)noc1C	0	/	/	0
CN(C)S(=O)(=O)c1cccc(NC(=O)/C=C/c2ccccc2[N+](=O)[O-])c1	1	-75	75*	-1
O=C(c1ccccc1)N1CCN(C2CCCCC2)CC1	1	24	-24	-4
COc1ccc(OC)c(/C=N/N2CCN(c3ccc(Cl)cc3)CC2)c1	1	148*	-148	-3
COc1ccc(-c2nn(-c3ccccc3)cc2/C=N/NC(=O)c2ccc3c(c2)OCO3)cc1	0	/	/	/
Cc1nn(-c2ccccc2)nc1C(=O)Nc1cccc(C(=O)NC2CC2)c1	/	/	/	2
CCOc1ccc2c(c1)c(C(C)=O)c(C)n2-c1ccccc1	15	-74	74*	-2
COCCNc1ccc([N+](=O)[O-])cc1C(=O)NC1CCCc2ccccc21 (centres undefined)	2	-79	79*	-2
COc1ccc(NC(=O)c2cnn(-c3ccccc3)c2C)c(OC)c1	1	8	-8	-1
CC12CCC(=O)C=C1CCCC2=O (centres undefined)	/	25	-25	1
CC(=O)c1c(C)[nH]c(C(=O)N2CCc3ccccc3C2)c1C	7	19	-19	2
CCC1CSC(Nc2ccc(C(=O)/C=C/c3ccc(OC)c(OC)c3)cc2)=N1 (centres undefined)	48*	-44	44	1
O=C(/C=C/c1ccccc1)c1ccccc1	3	21	-5	2
O=C(Cc1cccs1)N1CCN(S(=O)(=O)c2ccc(Br)cc2)CC1	34	195*	-195	2
O=C(c1oc2ccccc2c1N1CCCCC1)N1CCCCC1	0	-78	78*	1
O=C1/C(=C/C=C/c2ccco2)SC(=S)N1c1ccc(O)cc1	16	/	/	5.7*
CCn1c(SCC(=O)N2CCCC2=O)nnc1-c1cccs1	0	96*	-96	1
Cc1ccc(CN2CCN(Cc3cnc(C)s3)CC2CCO)o1 (centres undefined)	0	11	-11	5
SMILES	GRK2 aptamer HTS	SR-BI DiI-HDL act	SR-BI DiI inh	Rin1-Abl PPI inh
COc1cc(-c2noc(-c3cccc(Cl)c3)n2)cc(OC)c1OC	0	-76	76*	-4
COc1ccc(CCNC(=O)c2ccc(-c3cccc([N+](=O)[O-])c3)o2)cc1OC	3	-72	72*	-4
CCOC(=O)CCS(=O)(=O)c1nc(-c2ccccc2)cc(C(F)(F)F)n1	3	9	-9	-5
Nc1cc(C(=O)OCC(=O)N2CCN(C(=O)COC(=O)c3ccc(Cl)c(N)c3)CC2)ccc1Cl	/	-21	21	-2
COc1cc([N+](=O)[O-])ccc1NC(=O)Nc1nc2c(s1)CCCC2	1	-72	72*	-1
COc1cc(OC)c(C2=NOC(C(=O)N3CCc4ccccc4C3)C2)cc1Cl (centres undefined)	0	-60	60	-4
CC(=O)N1CCN(c2nnc(-c3ccccc3)c3ccccc23)CC1	1	-27	27	-3
CCCCCCNC(=O)O[C@H]1C[C@H](C(=O)OC)[C@H](C(=O)OC)C2CN(S(=O)(=O)c3ccc(C)cc3)C[C@@]21O (some centres undefined)	/	/	/	1
CCOc1ccc(NC(=O)CN(C)C(=O)c2ccc(N3CCCCCC3)c([N+](=O)[O-])c2)cc1OCC	0	-86	86*	-4
Cc1cccc(Oc2c(C=O)c3ccccc3n2C)c1	0	-14	14	-2
Cc1ccc2cccc(OC(=O)c3c(F)cccc3Cl)c2n1	/	/	/	1
C[C@H](CO)N1C[C@H](C)[C@H](CN(C)Cc2ccncc2)Oc2ncc(Br)cc2C1=O	/	/	/	1
